The record followed here is ChEMBL document CHEMBL1128546 (J Med Chem, 1995).

The target in test [1] is 5-hydroxytryptamine receptor 1D (Homo sapiens, UniProt P28221). Description: Binding affinity to recombinant human 5-hydroxytryptamine 1D receptor alpha. The procedure, abridged:
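Binding to the cloned human receptor subtype. Values are Ki, given as the mean of one or two independent experiments, each run in duplicate.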

Test [2] is filed under the species Oryctolagus cuniculus. Description: The compound was tested for functional activity by measuring the contraction of saphenous vein from New Zealand white rabbit.
Test [3] is filed under the species Oryctolagus cuniculus. As to the kind of experiment: Maximum vein contraction obtained relative to 5-hydroxytryptamine. It is filed as functional.

5-hydroxytryptamine receptor 1D, sequence (P28221 whole entry): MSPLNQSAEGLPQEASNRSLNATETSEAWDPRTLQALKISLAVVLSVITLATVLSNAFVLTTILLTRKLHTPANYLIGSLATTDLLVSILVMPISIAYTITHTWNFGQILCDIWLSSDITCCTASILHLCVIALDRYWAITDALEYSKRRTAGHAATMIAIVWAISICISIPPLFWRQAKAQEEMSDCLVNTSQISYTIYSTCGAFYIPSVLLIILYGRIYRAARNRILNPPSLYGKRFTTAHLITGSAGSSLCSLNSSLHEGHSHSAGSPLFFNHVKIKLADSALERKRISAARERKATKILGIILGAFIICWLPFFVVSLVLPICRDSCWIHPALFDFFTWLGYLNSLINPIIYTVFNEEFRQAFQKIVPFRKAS

As usually defined, the Ki is the equilibrium dissociation constant of an inhibitor or competing ligand from its target. With `NCCc1c[nH]c2ccc(OCCCCC(=O)N3CCN(c4ccc(N)cc4)CC3)cc12`, in test [1], the Ki turned out to be 1.4 nM. In the test listed under Oryctolagus cuniculus [2], this compound gave a pD2 of 7.05. The compound also showed a Rel max in the test listed under Oryctolagus cuniculus [3] of 0.73.

As to `CS(=O)(=O)NCc1ccc(N2CCN(C(=O)COc3ccc4[nH]cc(CCN)c4c3)CC2)cc1`, in test [1], the Ki stood at 1 nM. In addition, the pD2 in the test listed under Oryctolagus cuniculus [2] came out at 6.92. In the test filed under Oryctolagus cuniculus [3], this compound gave a Rel max of 0.88.

On to `N#Cc1ccccc1N1CCN(C(=O)COc2ccc3[nH]cc(CCN)c3c2)CC1`, for which, in test [1], the Ki worked out at 0.92 nM. This compound registered a pD2 in the test listed under Oryctolagus cuniculus [2] of 7.42. In the test listed under Oryctolagus cuniculus [3], this compound registered a Rel max of 1.22.

Take `Cc1ccccc1N1CCN(C(=O)COc2ccc3[nH]cc(CCN)c3c2)CC1`: the pD2 in the test filed under Oryctolagus cuniculus [2] worked out at 5.86. The Rel max in the test filed under Oryctolagus cuniculus [3] was determined as 1.01.

With `NCCc1c[nH]c2ccc(OCCCC(=O)N3CCN(c4ccc([N+](=O)[O-])cc4)CC3)cc12`, in test [1], the Ki came out at 1.2 nM. Also, the pD2 in the test listed under Oryctolagus cuniculus [2] is 6.91. Also, in the test filed under Oryctolagus cuniculus [3], the Rel max was found to be 1.06.

Consider `CN(C)S(=O)(=O)Nc1ccc(N2CCN(C(=O)COc3ccc4[nH]cc(CCN)c4c3)CC2)cc1.Cl.O`, for which the Ki in test [1] is 0.26 nM. This compound also gave a pD2 in the test filed under Oryctolagus cuniculus [2] of 7.2. Besides, the Rel max in the test listed under Oryctolagus cuniculus [3] was found to be 0.96.

For the compound `CS(=O)(=O)NCc1ccccc1N1CCN(C(=O)COc2ccc3[nH]cc(CCN)c3c2)CC1`, the Ki in test [1] was determined as 1.8 nM. In the test filed under Oryctolagus cuniculus [2], this compound registered a pD2 of 6. The Rel max in the test filed under Oryctolagus cuniculus [3] amounted to 0.93.

As to `NCCc1c[nH]c2ccc(OCCCCCC(=O)N3CCN(c4ccc(N)cc4)CC3)cc12`, in test [1], the Ki came out at 0.38 nM. The same compound registered a pD2 in the test filed under Oryctolagus cuniculus [2] of 8.09. In addition, the Rel max in the test filed under Oryctolagus cuniculus [3] turned out to be 0.79.

Turning to `NCCc1c[nH]c2ccc(OCCCCCC(=O)N3CCN(c4ccc([N+](=O)[O-])cc4)CC3)cc12`, the Ki in test [1] came to 0.34 nM. Moreover, the pD2 in the test filed under Oryctolagus cuniculus [2] turned out to be 7. Moreover, the Rel max in the test filed under Oryctolagus cuniculus [3] is 0.73.

In the case of `NCCc1c[nH]c2ccc(OCC(=O)N3CCN(c4ccc(CN)cc4)CC3)cc12`, the Ki in test [1] was 0.93 nM. In the test listed under Oryctolagus cuniculus [2], this compound yielded a pD2 of 6.8. In addition, the Rel max in the test listed under Oryctolagus cuniculus [3] stood at 0.92.

`CS(=O)(=O)Nc1ccc(N2CCN(C(=O)COc3ccc4[nH]cc(CCN)c4c3)CC2)cc1`: the Ki in test [1] was 0.56 nM. The compound also returned a pD2 in the test filed under Oryctolagus cuniculus [2] of 7.62. Besides, in the test listed under Oryctolagus cuniculus [3], the Rel max is on record as 1.21.

In the case of `CNS(=O)(=O)Cc1ccc2[nH]cc(CCN(C)C)c2c1`, the pD2 in the test filed under Oryctolagus cuniculus [2] is 5.75. The compound also displayed a Rel max in the test filed under Oryctolagus cuniculus [3] of 1.26.

Regarding `NCCc1c[nH]c2ccc(OCCCCC(=O)N3CCN(c4ccc([N+](=O)[O-])cc4)CC3)cc12`, the Ki in test [1] is 2.5 nM. The compound further gave a pD2 in the test listed under Oryctolagus cuniculus [2] of 6.74. For the same compound, in the test listed under Oryctolagus cuniculus [3], the Rel max amounted to 0.71.

`CS(=O)(=O)Nc1ccc(N2CCN(C(=O)CCCCCOc3ccc4[nH]cc(CCN)c4c3)CC2)cc1`: in the test listed under Oryctolagus cuniculus [2], the pD2 was 8.33. In the test listed under Oryctolagus cuniculus [3], this compound returned a Rel max of 1.05.

On to `CC(=O)Nc1ccc(N2CCN(C(=O)COc3ccc4[nH]cc(CCN)c4c3)CC2)cc1`, for which the pD2 in the test filed under Oryctolagus cuniculus [2] came to 6.67. Also, the Rel max in the test listed under Oryctolagus cuniculus [3] is recorded as 1.01.

For `NCCc1c[nH]c2ccc(OCC(=O)N3CCN(c4ccccc4CN)CC3)cc12`, in test [1], the Ki came to 6.9 nM. This compound yielded a pD2 in the test filed under Oryctolagus cuniculus [2] of 6.52. For the same compound, the Rel max in the test filed under Oryctolagus cuniculus [3] came out at 0.9.

Consider `NCCc1c[nH]c2ccc(OCC(=O)N3CCN(c4ccccc4[N+](=O)[O-])CC3)cc12`, for which the Ki in test [1] was determined as 0.58 nM. This compound yielded a pD2 in the test listed under Oryctolagus cuniculus [2] of 6.33. Besides, the Rel max in the test listed under Oryctolagus cuniculus [3] is 0.87.

Take `NCCc1c[nH]c2ccc(OCC(=O)N3CCN(c4ccc(N)cc4)CC3)cc12`: in test [1], the Ki came to 2.92 nM. Also, in the test listed under Oryctolagus cuniculus [2], the pD2 turned out to be 6.88. This compound came in with a Rel max in the test listed under Oryctolagus cuniculus [3] of 0.83.

In the case of `NCCc1c[nH]c2ccc(OCC(=O)N3CCN(c4ccc(NC(=O)c5ccccc5)cc4)CC3)cc12`, in test [1], the Ki was 1.7 nM. Further, the pD2 in the test filed under Oryctolagus cuniculus [2] was determined as 7.31. The same compound displayed a Rel max in the test filed under Oryctolagus cuniculus [3] of 0.9.

In the case of `NCCc1c[nH]c2ccc(OCC(=O)N3CCN(c4ccc([N+](=O)[O-])cc4)CC3)cc12`, in test [1], the Ki worked out at 0.42 nM. In addition, the pD2 in the test listed under Oryctolagus cuniculus [2] stood at 6.12. For the same compound, the Rel max in the test listed under Oryctolagus cuniculus [3] was 0.52.

Take `NCCc1c[nH]c2ccc(OCC(=O)N3CCN(c4ccccc4)CC3)cc12`: the Ki in test [1] stood at 1.2 nM. Also, in the test filed under Oryctolagus cuniculus [2], the pD2 is on record as 7.63. In the test listed under Oryctolagus cuniculus [3], this compound displayed a Rel max of 0.68.

`CN(C)CCc1c[nH]c2ccc(Cn3cncn3)cc12` [RIZATRIPTAN] gave a pD2 in the test listed under Oryctolagus cuniculus [2] of 6.15. For the same compound, the Rel max in the test listed under Oryctolagus cuniculus [3] is 1.42.

`NCCc1c[nH]c2ccc(O)cc12` [SEROTONIN] yielded a Rel max in the test filed under Oryctolagus cuniculus [3] of 1.

As to `CN(C)CCc1c[nH]c2ccc(C[C@H]3COC(=O)N3)cc12` [ZOLMITRIPTAN], the Ki in test [1] stood at 0.92 nM. The pD2 in the test listed under Oryctolagus cuniculus [2] amounted to 6.13. The Rel max in the test listed under Oryctolagus cuniculus [3] worked out at 1.48.
